Laboratory results as given in ChEMBL document CHEMBL1122660 (J Med Chem, 1984).

Columns and labels:
[1] = tested on: Mus musculus; assay: Evaluated for antitumor activity against B-16 melanoma in mice at a dose 8 mg/kg day, ip, on days 1, 4, and 7 against B-16 Melanoma cell; assay type: functional
[2] = Partition coefficient between 1-octanol and water containing phosphate buffer at pH 7.4; assay type: physicochemical; conditions: 1-octanol/water containing phosphate buffer
[3] = tested on: Mus musculus; assay: Evaluated for antitumor activity against B-16 melanoma in mice at a dose 12 mg/kg day, ip, on days 1, 4, and 7 against B-16 Melanoma cell; assay type: functional
[4] = tested on: P388; assay: Optimum dose (mg/kg) against P388 leukemic cells; assay type: functional, Mus musculus
[5] = tested on: P388; assay: Minimum effective dose against P388 leukemic cells; assay type: functional; conditions: Mus musculus, read-out: MED
[6] = organism: Mus musculus; assay: Percentage change in WBC at optimum dose on day 3; assay type: functional
[7] = tested on: Mus musculus; assay: Evaluated for antitumor activity against B-16 melanoma in mice at a dose 3 mg/kg day, ip, on days 1, 4, and 7 against B-16 Melanoma cell *-Tumors survivors on day 62; assay type: functional
[8] = tested on: Mus musculus; assay: Evaluated for antitumor activity against B-16 melanoma in mice at a dose 5 mg/kg day, ip, on days 1, 4, and 7 against B-16 Melanoma cell; assay type: functional
[9] = tested on: Mus musculus; assay: Evaluated for antitumor activity against B-16 melanoma in mice at a dose 3 mg/kg day, ip, on days 1, 4, and 7 against B-16 Melanoma cell; assay type: functional
How it was run: (§1)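 B-16 melanoma in mice, run at Bristol Laboratories by standard NCI protocols. Compound given ip on days 1, 4 and 7 in Me2SO + buffered saline vehicle; ten mice per dose. Read-outs per dose: %T/C, number of survivors, and weight change.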

[10] = organism: Mus musculus; assay: Maximum percent T/C (antitumor activity) against P388 leukemia cells for the compound. The number of 30-day survivors is given in the parenthesis.; assay type: functional
[11] = tested on: P388; assay: Ratio of optimal dose (OD) and minimum effective dose (MED) required for antitumor activity in mice bearing P-388 lymphocytic leukemia; assay type: functional, Mus musculus
[12] = tested on: Mus musculus; assay: Evaluated for antitumor activity against B-16 melanoma in mice at a dose 5 mg/kg day, ip, on days 1, 4, and 7 against B-16 Melanoma cell *-Tumors survivors on day 62; assay type: functional
[13] = tested on: P388; assay: Maximum percent T/C (antitumor activity) against P388 leukemia cells for Mitomycin C; assay type: functional, Mus musculus
[14] = tested on: Mus musculus; assay: Evaluated for antitumor activity against B-16 melanoma in mice aat a dose 3 mg/kg day, ip,on days 1, 4, and 7 against B-16 Melanoma cell; assay type: functional
[15] = tested on: Mus musculus; assay: Evaluated for antitumor activity against B-16 melanoma in mice at a dose 6 mg/kg day, ip, on days 1, 4, and 7 against B-16 Melanoma cell; assay type: functional
[16] = tested on: Mus musculus; assay: Evaluated for antitumor activity against B-16 melanoma in mice aat a dose 2 mg/kg day, ip,on days 1, 4, and 7 against B-16 Melanoma cell; assay type: functional
[17] = tested on: Mus musculus; assay: Evaluated for antitumor activity against B-16 melanoma in mice at a dose 2 mg/kg day, ip, on days 1, 4, and 7 against B-16 Melanoma cell; assay type: functional; how it was run: as §1
[18] = tested on: Mus musculus; assay: Evaluated for antitumor activity against B-16 melanoma in mice at a dose 4 mg/kg day, ip, on days 1, 4, and 7 against B-16 Melanoma cell; assay type: functional; how it was run: as §1
[19] = tested on: P388; assay: Maximum percent T/C (antitumor activity) against P388 leukemia cells; assay type: functional, Mus musculus
[20] = Distribution between 1-octanol and water containing phosphate buffer at pH 7.4; assay type: physicochemical; conditions: 1-octanol/water containing phosphate buffer
[21] = organism: Mus musculus; assay: Maximum percent T/C (antitumor activity) against P388 leukemia cells for Mitomycin C. The number of 30-day survivors is given in the parenthesis.; assay type: functional
[22] = tested on: Mus musculus; assay: Evaluated for antitumor activity against B-16 melanoma in mice aat a dose 1 mg/kg day, ip,on days 1, 4, and 7 against B-16 Melanoma cell; assay type: functional; how it was run: as §1
[23] = organism: Mus musculus; assay: Maximum percent T/C (antitumor activity) against P388 leukemia cells for the compound; 144-325; assay type: functional
[24] = tested on: Mus musculus; assay: Evaluated for antitumor activity against B-16 melanoma in mice at a dose 4 mg/kg day, ip, on days 1, 4, and 7 against B-16 Melanoma cell *-Tumors survivors on day 62; assay type: functional
[25] = tested on: Mus musculus; assay: Evaluated for antitumor activity against B-16 melanoma in mice at a dose 1 mg/kg day, ip, on days 1, 4, and 7 against B-16 Melanoma cell *-Tumors survivors on day 62; assay type: functional
[26] = tested on: Mus musculus; assay: Evaluated for antitumor activity against B-16 melanoma in mice at a dose 1 mg/kg day, ip, on days 1, 4, and 7 against B-16 Melanoma cell; assay type: functional; how it was run: as §1
[27] = tested on: Mus musculus; assay: Evaluated for antitumor activity against B-16 melanoma in mice at a dose 2 mg/kg day, ip, on days 1, 4, and 7 against B-16 Melanoma cell *-Tumors survivors on day 62; assay type: functional

[H][C@@]12CN3c4c(O)c(C)c(/N=C5C=C/C(=N\C(C)=O)C=C/5)c(O)c4[C@H](COC(N)=O)C3(OC)[C@]1([H])N2 (some centres undefined)
Average weight gain [1]: 0.3 g | T/C [1]: 207% | logD [2]: 0.33 | Average weight gain [3]: -1.3 g | T/C [3]: 175% | OD [4]: 25.6 mg/kg | minimal effective dose [5]: 0.2 mg/kg | Change [6]: -40% | Cures [7]: 0 | Average weight gain [8]: 0.8 g | T/C [8]: 185% | T/C [9]: 155% | T/C [10]: >333% | Therapeutic ratio [11]: 128 | Cures [12]: 0 | T/C [13]: 200% | Average weight gain [14]: 1.4 g

COc1ccc(NC2=C(C)C(=O)C3=C(C2=O)[C@H](COC(N)=O)C2(OC)[C@@H]4N[C@@H]4CN32)cc1OC (some centres undefined)
Average weight gain [1]: 0.9 g | T/C [1]: 227% | OD [4]: 12.8 mg/kg | minimal effective dose [5]: 0.2 mg/kg | T/C [10]: >333% | Therapeutic ratio [11]: 64 | Average weight gain [15]: 0.6 g | T/C [15]: 263% | Average weight gain [16]: -1.3 g | T/C [17]: 180% | T/C [13]: 278% | Average weight gain [18]: -0.6 g | T/C [18]: 252%

COC12[C@@H]3N[C@@H]3CN1C1=C(C(=O)C(Nc3cccnc3)=C(C)C1=O)[C@@H]2COC(N)=O (some centres undefined)
T/C [19]: 211% | OD [4]: 3.2 mg/kg | minimal effective dose [5]: 0.2 mg/kg | Change [6]: -33% | logD [20]: 0.52 | Therapeutic ratio [11]: 16 | T/C [13]: 198%

COC12[C@@H]3N[C@@H]3CN1c1c(O)c(C)c(N=C3C=CC(=N)C=C3)c(O)c1[C@@H]2COC(N)=O (some centres undefined)
logD [2]: 0.07 | OD [4]: 12.8 mg/kg | minimal effective dose [5]: < 0.2 mg/kg | Change [6]: -64% | T/C [21]: 250% | T/C [10]: >337% | Therapeutic ratio [11]: >64

COC12[C@@H]3N[C@@H]3CN1C1=C(C(=O)C(Nc3nccs3)=C(C)C1=O)[C@@H]2COC(N)=O (some centres undefined)
T/C [19]: 194% | OD [4]: 6.4 mg/kg | minimal effective dose [5]: 0.4 mg/kg | Change [6]: -22% | logD [20]: 0.62 | Therapeutic ratio [11]: 32 | T/C [13]: 281%

COC12[C@@H]3N[C@@H]3CN1C1=C(C(=O)C(N=C3C=CC(=Nc4c(C)c(O)c5c(c4O)[C@H](COC(N)=O)C4(OC)[C@@H]6N[C@@H]6CN54)C=C3)=C(C)C1=O)[C@@H]2COC(N)=O (some centres undefined)
T/C [19]: 161% | OD [4]: 25.6 mg/kg | minimal effective dose [5]: 1.6 mg/kg | T/C [21]: 250% | Therapeutic ratio [11]: 8

COC12[C@@H]3N[C@@H]3CN1C1=C(C(=O)C(Nc3ccc(Cl)cc3)=C(C)C1=O)[C@@H]2COC(N)=O (some centres undefined)
T/C [19]: 144% | logD [2]: 2.01 | OD [4]: 25.6 mg/kg | minimal effective dose [5]: 6.4 mg/kg | T/C [21]: 250% | Therapeutic ratio [11]: 4

CO[C@@]12[C@H](COC(N)=O)C3=C(C(=O)C(C)=C(N)C3=O)N1C[C@@H]1N[C@@H]12 [MITOMYCIN]
Average weight gain [22]: 0.2 g | T/C [23]: 144% | OD [4]: 3.2 mg/kg | minimal effective dose [5]: 0.2 mg/kg | Cures [24]: 0 | Change [6]: -42% | Cures [25]: 0 | Cures [7]: 0 | Average weight gain [9]: -0.1 g | T/C [9]: 165% | T/C [26]: 155% | Average weight gain [17]: 0.5 g | T/C [17]: 152% | Cures [27]: 0 | Average weight gain [18]: -0.1 | T/C [18]: 200%

COC12[C@@H]3N[C@@H]3CN1C1=C(C(=O)C(Nc3nc(C)cs3)=C(C)C1=O)[C@@H]2COC(N)=O (some centres undefined)
T/C [19]: 172% | OD [4]: 6.4 mg/kg | minimal effective dose [5]: 0.4 mg/kg | logD [20]: 1.16 | Therapeutic ratio [11]: 16 | T/C [13]: 224%

[H][C@@]12CN3c4c(O)c(C)c(/N=C5C=C/C(=N\CC(=O)O)C=C/5)c(O)c4[C@H](COC(N)=O)C3(OC)[C@]1([H])N2 (some centres undefined)
logD [2]: -0.78 | OD [4]: 25.6 mg/kg | minimal effective dose [5]: 0.8 mg/kg | T/C [21]: 294% | T/C [10]: 322% | Therapeutic ratio [11]: 32

COc1ccc(NC2=C(C)C(=O)C3=C(C2=O)[C@H](COC(N)=O)C2(OC)[C@@H]4N[C@@H]4CN32)cn1 (some centres undefined)
T/C [19]: 211% | OD [4]: 6.4 mg/kg | minimal effective dose [5]: 0.2 mg/kg | Change [6]: -45% | logD [20]: 0.59 | Therapeutic ratio [11]: 32 | T/C [13]: 233%

COc1ccc(NC2=C(C)C(=O)C3=C(C2=O)[C@H](COC(N)=O)C2(OC)[C@@H]4N[C@@H]4CN32)cc1 (some centres undefined)
logD [2]: 1.28 | OD [4]: 12.8 mg/kg | Change [6]: -76% | T/C [21]: 268% | T/C [10]: 316% | Therapeutic ratio [11]: 16

COC12[C@@H]3N[C@@H]3CN1c1c(O)c(C)c(/N=C3/C=CN=N3)c(O)c1[C@@H]2COC(N)=O (some centres undefined)
OD [4]: 25.6 mg/kg | minimal effective dose [5]: 0.8 mg/kg | Change [6]: -15% | T/C [10]: 333% | T/C [13]: 161%

COC12[C@@H]3N[C@@H]3CN1C1=C(C(=O)C(Nc3nc(C)c(C)s3)=C(C)C1=O)[C@@H]2COC(N)=O (some centres undefined)
T/C [19]: 188% | OD [4]: 25.6 mg/kg | minimal effective dose [5]: 0.2 mg/kg | logD [20]: 1.29 | Therapeutic ratio [11]: 128 | T/C [13]: 219%
